From PubChem BioAssay
This is a sample that favours compounds with a hit; in the whole collection about 2.9% have one here.
MEKK2mut PB1 HTS: signal of MEK5 binding to mutant human MEKK2 PB1 domain; actives 0.35% (n = 290,000); AID 1530; percent response, % at 10 µM; bead flow cytometry, Alexa488-MEK5 binding to MEKK2 mutant; in the data active = percent response above about 24%, passing the limit was not always enough
MEKK2 WT-MEK5: raises or lowers MEK5 binding to wildtype human MEKK2 PB1 domain; AID 1531; bead flow cytometry, Alexa488-MEK5 binding to MEKK2 WT; actives lie on both sides; binding response (% of control), % at 10 µM; actives 1.1% (n = 290,000); in the data active = binding response below about 67% or above about 130%
MEKK3 PB1 HTS: modulators (inhibitors or enhancers) of MEK5 binding to human MEKK3 PB1 domain. Q99759. bead-based flow cytometry, Alexa488-MEK5 binding to MEKK3; actives lie on both sides; 0 = blocked by unlabeled MEK5, 100 = vehicle. binding response (% of control), % at 10 µM. actives 1.4% (n = 290,000);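 active = binding response more than 3 SD above or below the average of its plate-row segment, actives on both sides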;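 also: Alexa488 bead fluorescence after subtracting the streptavidin-only scavenger bead signal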
ATG4B inh: ATG4B (human) cysteine protease inhibition; ATG4B cleavage of LC3-PLA2, NBD-HPC fluorescence, 1 h; inhibition, % at 8.33 µM; actives 0.51% (n = 340,000); AID 504462; in the data active = inhibition above about 40%
Beta2AR agonist: agonists of human beta-2 adrenergic receptor inducing internalization. Am2.2-beta2AR cells, FAP receptor internalization, flow cytometry. response, % (concentration not given with the values). actives 0.43% (n = 340,000). AID 504454;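 active = response above a set limit, near 3 SD of response in nonfluorescent compounds, cut at about 42% in these data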
Target sequence (P07550 whole entry, looked up): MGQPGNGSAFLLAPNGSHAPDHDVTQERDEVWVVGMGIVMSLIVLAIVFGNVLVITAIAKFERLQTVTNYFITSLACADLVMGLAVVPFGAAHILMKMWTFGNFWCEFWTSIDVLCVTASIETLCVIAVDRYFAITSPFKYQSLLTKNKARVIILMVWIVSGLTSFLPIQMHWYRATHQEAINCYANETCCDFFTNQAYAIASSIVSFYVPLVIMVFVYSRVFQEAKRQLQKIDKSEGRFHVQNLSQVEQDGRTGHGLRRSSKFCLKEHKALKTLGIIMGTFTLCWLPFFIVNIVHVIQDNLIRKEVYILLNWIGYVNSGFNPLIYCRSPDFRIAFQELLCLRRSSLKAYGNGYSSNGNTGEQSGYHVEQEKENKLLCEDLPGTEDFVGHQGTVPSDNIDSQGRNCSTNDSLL
Dynein cargo inh: blocks dynein driven cargo transport along microtubules; 3617.4 mouse cells, GR-EGFP nuclear translocation imaging; test concentration mostly 20 µM; stimulated with dexamethasone, 1 µM; active compounds read low; z-score, hits read low; actives 0.47% (n = 220,000);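 active = plate z-score of nuclear minus cytoplasmic receptor signal below a set negative limit, without overly bright fluorescence or cell loss, cut at about -3.5 in these data, passing the limit was not always enough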;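 also: z-score of nuclear minus cytoplasmic ring GR-EGFP intensity difference per well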
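Medium: Induction medium lacking tetracycline, stripped serum | Probe or stimulus: 1.0 µM final dexamethasone stimulus | Schedule: 48 h induction, then 1 h compound, then 30 min agonist, 37 °C | Signal: Automated 10x imaging of fixed Hoechst-stained cells | Evaluation: Per-cell GR-EGFP intensity, nucleus versus surrounding cytoplasmic ring, well-averaged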
MEKK2wt confirm: raises or lowers MEK5 binding to wildtype human MEKK2, retest. shares compounds with MEKK3 PB1 HTS. bead flow cytometry, Alexa488-MEK5 binding to MEKK2 WT; actives lie on both sides. binding response (% of control), % at 10 µM. actives 2.4% (n = 5,900). AID 1892; in the data active = binding response below about 16% or above about 210%; inactive = in between
MEKK2mut-MEK5: signal of MEK5 binding to mutant human MEKK2, retest. shares compounds with MEKK3 PB1 HTS. bead flow cytometry, Alexa488-MEK5 binding to MEKK2 mutant. percent response, % at 10 µM. actives 2% (n = 5,900); in the data active = percent response mostly above about 71%, no sharp cut-off; inactive = mostly below about 38%;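 also: higher means compound restores mutant binding toward wildtype level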
MEKK3 confirm: MEKK3-MEK5 PB1 inhibition, single concentration confirmation; shares compounds with MEKK3 PB1 HTS; binding response (% of control), % at 10 µM; bead flow cytometry, Alexa488-MEK5 binding to MEKK3; active compounds read low; actives 1.8% (n = 5,900);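 active = binding response below 72% of control, or above a set upper limit, though filed actives all read lower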;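 also: 100% = DMSO only wells and 0% = binding blocked by excess unlabeled MEK5; lower values mean stronger disruption of MEK5 binding to MEKK3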
* = called active by the depositor; . = no result given; [ ] = another dose, or the depositor's remark.

SMILES	MEKK2mut PB1 HTS	MEKK2 WT-MEK5	MEKK3 PB1 HTS	ATG4B inh	Beta2AR agonist	Dynein cargo inh	MEKK2wt confirm	MEKK2mut-MEK5	MEKK3 confirm
CCC(C)n1c(SCC(=O)Nc2ccccc2C(F)(F)F)nc2ccsc2c1=O (stereo unspecified)	-6.0	93.0	95.0	-7.5	-5.3	-0.179	.	.	.
O=C(COC(=O)c1ccc(Cl)nc1)NCCc1ccccc1	.	.	.	-4.8	-7.1	.	.	.	.
CSc1ccc(NC(=O)NCCN2CCc3ccccc3C2)cc1	-20.0	86.0	49.0*[inhibitor]	-7.8	-9.8	-1.14	132.0	17.0	107.0
CCCCNS(=O)(=O)c1ccc2nc(SCC(N)=O)[nH]c2c1	2.0	101.0	98.0	17.5	5.5	-0.113	.	.	.
O=C(Nc1ccc(F)cc1)Nc1ccc(Oc2ncnc3cc(Cl)ccc23)nc1	-33.0	75.0	69.0*[inhibitor]	-5.4	-3.2	-0.309	104.0	2.0	102.0
COc1ccccc1OCCn1nnc2ccccc21	3.0	100.0	96.0	-11.1	-6.2	.	.	.	.
O=[N+]([O-])c1ccc(C=NN2CCCCCC2)cc1	.	.	.	-14.2	-0.9	.	.	.	.
Cc1cc2ccccc2n1CCNC(=O)COc1ccccc1	-27.0	33.0*[inhibitor]	58.0*[inhibitor]	-6.2	0.5	-0.168	65.0	-16.0	88.0
Cc1ccc(CSc2nc3ccsc3c(=O)n2Cc2ccccn2)cc1	1.0	101.0	139.0*	2.9	-3.8	-1.42	100.0	-2.0	101.0
COc1cccc(N/C(SCc2ccccc2C)=C(/C#N)C(=O)NCc2cccs2)c1	-1.0	97.0	130.0*	12.3	10.6	-0.21	83.0	-21.0	84.0
CCCCCCC(C)OC(=O)Nc1cccc2ccccc12 (stereo unspecified)	1.0	77.0	70.0*[inhibitor]	-5.7	-6.9	0.169	91.0	-11.0	94.0
NC(=O)COc1ccc(-c2noc(COc3ccccc3[N+](=O)[O-])n2)cc1	1.0	119.0	132.0*	-6.1	0.1	0.0578	96.0	1.0	100.0
CN1CCN(C2=Cc3cc(Cl)ccc3Sc3cc(F)ccc32)CC1	53.0*	202.0*	83.0	-3.4	.	1.21	164.0	26.0	103.0
CC(C)c1nc2ccc(Br)cn2c1NC1CCCC1	49.0	123.0	129.0*	3.0	1.4	-1.47	99.0	-2.0	100.0
O=C(CSC(=S)N1CCOCC1)c1cc2ccccc2oc1=O	3.0	93.0	95.0	6.9	2.5	.	.	.	.
CCOc1ccccc1CN1CCN(Cc2nc3c(s2)CCCC3)CC1CCO (stereo unspecified)	-14.0	76.0	81.0	4.4	0.4	-0.274	.	.	.
C[C@H](CO)N1C[C@H](C)[C@@H](CN(C)C(=O)Nc2ccc3c(c2)OCO3)Oc2c(NC(=O)c3ccncc3)cccc2C1=O	.	.	.	-8.2	-12.4	.	.	.	.
Cc1ccc(S(=O)(=O)N(CC(=O)N/N=C/c2ccco2)c2cc(Cl)cc(Cl)c2)cc1	0.0	104.0	128.0*	25.4	-3.0	-0.273	96.0	-8.0	105.0
Cc1cc(/C=N/NC(=O)c2cc3ccccc3o2)c(C)n1C	-4.0	93.0	96.0	-13.4	5.7	.	.	.	.
Cc1cnc(NC(=O)c2ccc3ncsc3c2)s1	.	.	.	8.4	11.6	.	.	.	.
COc1cc(OC)cc(C(=O)OC(C)C(=O)NC2CCCc3ccccc32)c1 (stereo unspecified)	.	.	.	-7.0	-2.5	.	.	.	.
O=C(O)CC(c1cccc(O)c1)N1Cc2ccccc2C1=O (stereo unspecified)	4.0	102.0	99.0	-4.8	-1.0	.	.	.	.
CCOc1ncccc1C(=O)OCC(=O)Nc1ccc(C)c(S(=O)(=O)N(C)C)c1	-10.0	82.0	73.0*[inhibitor]	-4.7	-8.6	0.771	100.0	2.0	99.0
COc1ccccc1C1CC(c2ccccc2)Nc2ncnn21 (stereo unspecified)	-6.0	91.0	80.0*[inhibitor]	-4.8	-1.7	-0.593	105.0	5.0	103.0
O=c1[nH]c2ccc(NC(=S)Nc3ccccc3)cc2[nH]1	3.0	99.0	98.0	6.2	2.5	-0.236	.	.	.
SMILES	MEKK2mut PB1 HTS	MEKK2 WT-MEK5	MEKK3 PB1 HTS	ATG4B inh	Beta2AR agonist	Dynein cargo inh	MEKK2wt confirm	MEKK2mut-MEK5	MEKK3 confirm
O=C(O)c1ccc2nc(-c3ccco3)c(-c3ccco3)nc2c1	-14.0	79.0	91.0	-0.7	-0.8	0.147	.	.	.
CCC(C(=O)N1CCOCC1)n1nc(C)c2c(C)n(-c3ccccc3)nc2c1=O (stereo unspecified)	2.0	99.0	102.0	-5.9	-2.2	.	.	.	.
COC(=O)C(=Cc1ccc(OCc2ccc([N+](=O)[O-])cc2)c(OC)c1)C(=O)OC	.	.	.	-2.1	3.2	-0.596	.	.	.
CCCOc1ccc(C(=O)CCC(=O)OCC(=O)Nc2ccc(Oc3ccccc3)cc2)cc1	71.0*	147.0*	110.0	.	.	-1.17	112.0	3.0	108.0
CCC(C)NC(=O)CSc1ccc(S(=O)(=O)N(C)C2CCCCC2)cn1 (stereo unspecified)	.	.	.	-11.6	-2.7	.	.	.	.
O=C(c1ccccc1)c1ccc(OCC(O)CNCc2cccc(Cl)c2)cc1 (stereo unspecified)	6.0	128.0	104.0	7.9	-0.5	.	.	.	.
CC(C)c1ccc(OCC(O)CNC(C)c2ccccc2)cc1 (stereo unspecified)	12.0	122.0	106.0	0.3	31.5	.	.	.	.
CCOc1ccc(NC(=O)CN(C)C(=O)CSCc2ccc(C)cc2)cc1OCC	.	.	.	-3.1	-4.8	.	.	.	.
CCOC(=O)Cn1nc(C)c(NC(=O)COc2cccc(Cl)c2)c1C	0.0	119.0	132.0*	-4.2	-3.9	0.2	106.0	7.0	104.0
C/C(=N\NC(=O)c1ccc(Cl)c(S(=O)(=O)Nc2ccccc2Cl)c1)c1ccncc1	2.0	106.0	145.0*	0.1	2.7	0.0988	99.0	3.0	100.0
CCN1C(=O)/C(=C/C=C2/Sc3ccc4ccccc4c3N2CCO)SC1=S	-3.0	8.0*[inhibitor]	90.0	4.0	-90.2	1.39	73.0	-33.0	85.0
